Experimental data: ChEMBL document CHEMBL3244063, “Pharmacology on rat ileum of certain 2-substituted 3-(dimethylamino)-5,6-dimethoxyindenes related to 5,6-(methylenedioxy)indene calcium antagonists” (1978)
Active and inactive are the calls of the source. The rule behind the calls is not given here.

Columns and labels:
Rattus norvegicus [1] = species on record: Rattus norvegicus; experiment: Antagonist activity at calcium channel in albino rat ileum assessed as inhibition of acetylcholine-induced spasmogenic action by measuring contraction of ileum at 10^-5 acetylcholine induction (reference value: 80 +/- 5%); assay type: tissue-based; design: scale not given: the % may be the effect or the level left
Rattus norvegicus [2] = species on record: Rattus norvegicus; experiment: Agonist activity at calcium channel in albino rat ileum assessed as induction of spasmogenic action by measuring contraction of ileum at 10^-3 M measured for 3 mins relative to PGF-2alpha; assay type: tissue-based
Summary of the method: (§1)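 Isolated rat ileum strips in an organ bath, with a separate strip for each compound and concentration. A control contraction to PGF2α (3 × 10⁻⁷ M bath) or acetylcholine (10⁻⁶ M bath) is recorded, and the bath is washed three times. Contraction during the 3-min test-compound incubation, before spasmogen is added, is expressed as percent of the control spasmogen response. Mean ± SEM of four experiments.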

Rattus norvegicus [3] = species on record: Rattus norvegicus; experiment: Antagonist activity at calcium channel in albino rat ileum assessed as inhibition of acetylcholine-induced spasmogenic action by measuring contraction of ileum at 10^-4 acetylcholine induction (reference value: 80 +/- 5%); assay type: tissue-based; design: scale not given: the % may be the effect or the level left
Rattus norvegicus [4] = species on record: Rattus norvegicus; experiment: Antagonist activity at calcium channel in albino rat ileum assessed as inhibition of PGF-2alpha-induced spasmogenic action by measuring contraction of ileum at 10^-5 M preincubated for 3 mins followed by PGF-2alpha induction (reference value: 76 +/- 4%); assay type: tissue-based; design: scale not given: the % may be the effect or the level left
Rattus norvegicus [5] = species on record: Rattus norvegicus; experiment: Antagonist activity at calcium channel in albino rat ileum assessed as inhibition of PGF-2alpha-induced spasmogenic action by measuring contraction of ileum at 10^-6 M preincubated for 3 mins followed by PGF-2alpha induction (reference value: 76 +/- 4%); assay type: tissue-based; design: scale not given: the % may be the effect or the level left
Rattus norvegicus [6] = species on record: Rattus norvegicus; experiment: Agonist activity at calcium channel in albino rat ileum assessed as induction of spasmogenic action by measuring contraction of ileum at 10^-6 to 10^-5 M measured for 3 mins; assay type: tissue-based; summary of the method: as §1
Rattus norvegicus [7] = species on record: Rattus norvegicus; experiment: Agonist activity at calcium channel in albino rat ileum assessed as induction of spasmogenic action by measuring contraction of ileum at 10^-4 M measured for 3 mins relative to PGF-2alpha; assay type: tissue-based; summary of the method: as §1
Rattus norvegicus [8] = species on record: Rattus norvegicus; experiment: Antagonist activity at calcium channel in albino rat ileum assessed as inhibition of PGF-2alpha-induced spasmogenic action by measuring contraction of ileum at 10^-4 M preincubated for 3 mins followed by PGF-2alpha induction (reference value: 76 +/- 4%); assay type: tissue-based; design: scale not given: the % may be the effect or the level left
Rattus norvegicus [9] = species on record: Rattus norvegicus; experiment: Agonist activity at calcium channel in albino rat ileum assessed as induction of spasmogenic action by measuring contraction of ileum at 10^-4 M measured for 3 mins relative to acetylcholine; assay type: tissue-based; summary of the method: as §1
Rattus norvegicus [10] = species on record: Rattus norvegicus; experiment: Antagonist activity at calcium channel in albino rat ileum assessed as inhibition of acetylcholine-induced spasmogenic action by measuring contraction of ileum at 10^-3 acetylcholine induction (reference value: 80 +/- 5%); assay type: tissue-based; design: scale not given: the % may be the effect or the level left
Rattus norvegicus [11] = species on record: Rattus norvegicus; experiment: Antagonist activity at calcium channel in albino rat ileum assessed as inhibition of acetylcholine-induced spasmogenic action by measuring contraction of ileum at 10^-6 acetylcholine induction (reference value: 80 +/- 5%); assay type: tissue-based; design: scale not given: the % may be the effect or the level left
Rattus norvegicus [12] = species on record: Rattus norvegicus; experiment: Agonist activity at calcium channel in albino rat ileum assessed as induction of spasmogenic action by measuring contraction of ileum at 10^-3 M measured for 3 mins relative to acetylcholine; assay type: tissue-based; summary of the method: as §1
Rattus norvegicus [13] = species on record: Rattus norvegicus; experiment: Antagonist activity at calcium channel in albino rat ileum assessed as inhibition of PGF-2alpha-induced spasmogenic action by measuring contraction of ileum at 10^-3 M preincubated for 3 mins followed by PGF-2alpha induction (reference value: 76 +/- 4%); assay type: tissue-based; design: scale not given: the % may be the effect or the level left
Heart = experiment: Positive inotropic activity in perfused rabbit heart assessed as increase in force of contraction at 10^-6 M relative to control; assay type: functional, Oryctolagus cuniculus

SMILES	Activity (Rattus norvegicus [1])	Activity (Rattus norvegicus [2])	Activity (Rattus norvegicus [3])	Activity (Rattus norvegicus [4])	Activity (Rattus norvegicus [5])	Activity (Rattus norvegicus [6])	Activity (Rattus norvegicus [7])	Activity (Rattus norvegicus [8])	Activity (Rattus norvegicus [9])	Activity (Rattus norvegicus [10])	Activity (Rattus norvegicus [11])	Activity (Rattus norvegicus [12])	Activity (Rattus norvegicus [13])	Activity (Heart)
COc1cc2c(cc1OC)C(N(C)C)C(C)=C2 (stereo not drawn)	113%	119%	94.4%	108%	111%	inactive	59.8%	113%	20.6%	64%	113%	49.5%	124%	
CCC1=Cc2cc(OC)c(OC)cc2C1N(C)C (stereo not drawn)	105%	77.3%	91.5%	108%	98.7%	inactive	74.7%	110%	28.9%	51.3%	105%	45.3%	62%	
CCCC1=Cc2cc3c(cc2C1N(C)C)OCO3.Cl (stereo not drawn)														36%
CCCCC1=Cc2cc(OC)c(OC)cc2C1N(C)C (stereo not drawn)	108%	58.1%	78.6%	91.1%	101%	inactive	37.1%	60.5%	25.3%	64.3%	104%	46.7%	65.2%	
CCCC1=Cc2cc(OC)c(OC)cc2C1N(C)C (stereo not drawn)	110%	61.7%	96.6%	99.3%	104%	inactive	80.7%	99.7%	42.7%	56.7%	104%	43.6%	49.1%	
